PubChem BioAssay
Inconclusive results are not listed.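 The calls were made as follows, unless noted: active = viability increase at or above a cutoff of the median across tested compounds plus 3 SD (cut at about 8.5% in these data, passing the limit was not always enough); inconclusive = some gains above the cutoff, reason not given; inactive = the rest.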

Legend:
[1] = OD615 S. cerevisiae growth inhibition, permissive medium, pilot counter-assay, permissive growth control for S. cerevisiae lifespan shortening project (AID 705;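 active = growth inhibition above 25% in both replicates, a cutoff set 3 SD above the mean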); conditions: OD615, 24 h, at 10 µM, stronger effect = higher value
Outline: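 System: engineered DeaD yeast; Medium: permissive raffinose/galactose medium; Compound dosing: 10 µM single dose, 0.25% DMSO; Incubation: 4 h cell pre-growth, 24 h exposure at 30 °C; Technique: OD at 615 nm; Evaluation: growth inhibition from lowered OD615 after 24 h.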

[2] = Restrictive medium S. cerevisiae growth inhibition, OD615, pilot screen of yeast lifespan reduction project, restrictive growth control (AID 706;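 active = growth inhibition above a set limit, 3 SD over mean compound inhibition, in both replicates, cut at about 43% in these data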;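 also: modified DeaD lifespan yeast strain shifted to restrictive glucose medium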); conditions: OD615, 48 h, at 10 µM, stronger effect = higher value
Outline: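 Material: modified S. cerevisiae; buffer or medium: CSMM-D glucose medium; doses: one concentration, 10 µM final, 0.25% DMSO; incubation: 48 h compound exposure at 30 °C; detection: optical density at 615 nm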

[3] = viability gain of MRP-1-high H69AR cells under doxorubicin, pilot screen, MRP-1 activator project, CellTiter-Glo, duplicate (AID 807); conditions: H69AR viability with doxorubicin, CellTiter-Glo luminescence; at 10 µM; stronger effect = higher value;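 also: compound pretreatment 18-22 h then 72 h combined with doxorubicin; 0% = doxorubicin alone and 100% = vehicle without doxorubicin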
[4] = growth suppression of beta-catenin knockout HCT116, pilot screen, human colon tumor cells (AID 823;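 active = cell viability at or below a set limit in both duplicate runs, the limit being the all-compound median minus 4 SD, cut at about 23% in these data, passing the limit was not always enough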;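 also: 0% = wells killed by 20 µM Hyamine and 100% = untreated DMSO cell wells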); conditions: CellTiter-Glo, 60 h, at 10 µM, stronger effect = lower value
[5] = growth suppression of PTEN-deleted HCT116, pilot screen, cell-based, HCT116 clonal line, CellTiter-Glo (AID 824;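 active = viability at or below 27.92% in each of two runs, the all-compound median minus 4 SD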;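 also: 0% = 20 µM Hyamine control and 100% = vehicle cell control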); conditions: 60 h, at 10 µM, stronger effect = lower value
[6] = inhibitors of the yeast RAM network, pilot screen, dse1pr::URA3 reporter, 5-FOA selection (AID 869;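 active = inhibition over a set limit, the all-compound mean plus 3 SD, in both replicate runs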;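 also: 0% = DMSO wells with no growth and 100% = 10 µM 1-NA-PP1 with full growth; RAM network block rescues cells from 5-FOA so hits raise OD615 growth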); conditions: S. cerevisiae dse1pr::URA3 5-FOA growth, OD615, 2 d; at 10 µM; stronger effect = higher value; strain carries analog-sensitive mutant Cbk1 kinase
[7] = RAM signaling pathway blockade in yeast – S. cerevisiae, Pdr1DBD-CYC8 efflux-inhibited sensitized strain, primary screen (AID 1298;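 active = RAM network inhibition above 8.4% in each of two replicates, 3 SD over the compound average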;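 also: 0% = DMSO untreated cells without growth and 100% = 10 µM 1-NA-PP1 full growth; higher means more yeast growth rescued from 5-FOA killing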); conditions: S. cerevisiae cbk1-as DSE1-URA3 strain, 5-FOA growth OD615, 2 d; at 50 µM; stronger effect = higher value

CCc1nnc(NC(=O)CSc2nccn2-c2cccc(C)c2)s1
inactive: growth inhibition [1] -8.43% | growth inhibition [2] 11.6% | viability increase [3] 0.02% | viability [4] 109% | viability [5] 98.1% | inhibition [6] 0.64% | RAM network inhibition [7] 5.11%

COC(=O)C1=C(C)N(Cc2cccnc2)C(=O)C1
inactive: growth inhibition [1] -10.7% | growth inhibition [2] -8.8% | viability increase [3] -1.77% | viability [4] 98.7% | viability [5] 102% | inhibition [6] 2.84% | RAM network inhibition [7] 5.02%

CC(=O)Nc1nonc1-c1nc2ccccc2n1N(C(C)=O)C(C)=O
inactive: growth inhibition [1] 3.74% | growth inhibition [2] 8.55% | viability increase [3] -2.77% | viability [4] 93.2% | viability [5] 93.5% | inhibition [6] 2.67% | RAM network inhibition [7] 3.63%

COc1ccc(NS(=O)(=O)c2ccc(NS(=O)(=O)c3ccc(C)cc3)cc2)nn1
inactive: growth inhibition [1] -13.5% | growth inhibition [2] -7.58% | viability increase [3] 1.15% | viability [4] 92.9% | viability [5] 96.8% | inhibition [6] 2.95% | RAM network inhibition [7] 4.16%

CCc1ccc(NC(=O)c2ccc3c(c2)C(=O)N(Cc2ccco2)C3=O)cc1
inactive: growth inhibition [1] -3.35% | growth inhibition [2] 7.26% | viability increase [3] -2.41% | viability [4] 93.6% | viability [5] 89.6% | inhibition [6] 0.185% | RAM network inhibition [7] 1.5%

O=C(CSc1nnnn1-c1cccc2c1CCCC2)N1CCOCC1
inactive: growth inhibition [1] -3.82% | growth inhibition [2] -27.1% | viability increase [3] -3.02% | viability [4] 95.4% | viability [5] 94.5% | inhibition [6] 0.68% | RAM network inhibition [7] 2.95%

Cn1c(NC(=O)c2cc(Br)ccc2Cl)cc(=O)n(C)c1=O
inactive: growth inhibition [1] 5.54% | growth inhibition [2] -8.75% | viability increase [3] -3.46% | viability [4] 96.8% | viability [5] 90.7% | inhibition [6] 1.64% | RAM network inhibition [7] 1.23%

Cc1nc2ccccc2c2oc(C(=O)NCCCN3CCC(C)CC3)cc12
inactive: growth inhibition [1] 2.51% | growth inhibition [2] 17.8% | viability increase [3] -5.7% | viability [4] 63.6% | viability [5] 64.7% | inhibition [6] 1.96% | RAM network inhibition [7] 6.26%

COC(=O)c1ccc2c(c1)N(C)CCS2
inactive: growth inhibition [1] -7.72% | growth inhibition [2] -2.27% | viability increase [3] -0.04% | viability [4] 101% | viability [5] 93.9% | inhibition [6] 0.22% | RAM network inhibition [7] -0.26%

O=C(CNS(=O)(=O)c1cccc2nsnc12)NCc1ccc(Cl)cc1
inactive: growth inhibition [1] -2.9% | growth inhibition [2] -2.34% | viability increase [3] -4.44% | viability [4] 88% | viability [5] 91.5% | inhibition [6] 0.415% | RAM network inhibition [7] 4.28%

COc1ccc(C(=O)N2CCN(c3c(C)cccc3C)CC2)cc1OC
inactive: growth inhibition [1] -19.6% | growth inhibition [2] -4.21% | viability increase [3] 0.4% | viability [4] 80.8% | viability [5] 72% | inhibition [6] 0.89% | RAM network inhibition [7] 1.36%

COc1ccc(Nc2nc(C)cc(C)c2C#N)cc1OC
inactive: growth inhibition [1] -2.02% | growth inhibition [2] 5.43% | viability increase [3] 1.79% | viability [4] 107% | viability [5] 107% | inhibition [6] 0.715% | RAM network inhibition [7] 1.79%

CCOCCCNC(=O)c1cccs1
inactive: growth inhibition [1] -5.41% | growth inhibition [2] -4.17% | viability increase [3] -1.31% | viability [4] 91% | viability [5] 94.4% | inhibition [6] 2.22% | RAM network inhibition [7] 0.76%

c1ccc(OCCOCCSc2ncccn2)cc1
inactive: growth inhibition [1] 1.54% | growth inhibition [2] -1.09% | viability increase [3] 2.36% | viability [4] 101% | viability [5] 98.4% | inhibition [6] 0.395% | RAM network inhibition [7] 3.21%

Cc1cccc(OCc2nnc(SCC(=O)Nc3ccc(C)c(C)c3)o2)c1
inactive: growth inhibition [1] -5.54% | growth inhibition [2] 1.43% | viability increase [3] -2.67% | viability [4] 102% | viability [5] 94.2% | inhibition [6] 4.2% | RAM network inhibition [7] 1.73%

CCOc1ccc(-n2c(SCc3ccc(C(=O)OC)o3)nc3c(c2=O)SCC3)cc1
inactive: growth inhibition [1] -21.2% | growth inhibition [2] -16.2% | viability increase [3] -2.41% | viability [4] 81.3% | viability [5] 72.7% | inhibition [6] 2.39% | RAM network inhibition [7] 6.94%

c1ccc(N2CCN(c3nnnn3-c3ccccc3)CC2)cc1
inactive: growth inhibition [1] -10.6% | growth inhibition [2] 3.73% | viability increase [3] -0.01% | viability [4] 76% | viability [5] 75.7% | inhibition [6] 1.12% | RAM network inhibition [7] 9%

O=C(NCCCN1CCCC1=O)c1ccc2c(c1)ncn2C1CCCCC1
inactive: growth inhibition [1] 0.37% | growth inhibition [2] 2.91% | viability increase [3] 1.87% | viability [4] 105% | viability [5] 109% | inhibition [6] 0.03% | RAM network inhibition [7] 10.9%

CCOc1ccc(C2CC(c3ccc(OC)c(OC)c3)n3nc(N)nc3N2)cc1 (stereo not drawn)
inactive: growth inhibition [1] 2.68% | growth inhibition [2] 5.4% | viability increase [3] 0.31% | viability [4] 101% | viability [5] 92.7% | inhibition [6] 2.06% | RAM network inhibition [7] 5.15%

Cc1ccccc1-n1c(Cn2c(=O)sc3ccccc32)nnc1SCC(=O)Nc1nccs1
inactive: growth inhibition [1] -3.9% | growth inhibition [2] -13% | viability increase [3] -5.13% | viability [4] 75.2% | viability [5] 59.9% | inhibition [6] 2.25% | RAM network inhibition [7] 5.86%

CC1CCN(c2c(NCc3ccc(C(=O)NCC4COc5ccccc5O4)cc3)c(=O)c2=O)CC1 (stereo not drawn)
inactive: growth inhibition [1] 2.94% | growth inhibition [2] 14.3% | viability increase [3] -2.96% | viability [4] 86.2% | viability [5] 96.2% | inhibition [6] 0.785% | RAM network inhibition [7] 4.87%

Cn1nnnc1SCC(=O)c1cccs1
inactive: growth inhibition [1] -23.8% | growth inhibition [2] -13% | viability increase [3] -2.93% | viability [4] 93% | viability [5] 90.9% | inhibition [6] 1.24% | RAM network inhibition [7] 1.92%

CCOC(=O)N1CCN(C(=O)C2CC(c3ccc(F)cc3)=NO2)CC1 (stereo not drawn)
inactive: growth inhibition [1] -5.22% | growth inhibition [2] -10.9% | viability increase [3] 1.33% | viability [4] 104% | viability [5] 108% | inhibition [6] 0.815% | RAM network inhibition [7] 2.2%

O=C(Cn1cc2c(n1)CCCCC2)NC1CCN(Cc2ccccc2)CC1
inactive: growth inhibition [1] -6.81% | growth inhibition [2] 2.45% | viability increase [3] -1.57% | viability [4] 86.5% | viability [5] 83.4% | inhibition [6] 2.21% | RAM network inhibition [7] 7.63%
